In ChEMBL document CHEMBL1133013, “Structure-activity relationships and pharmacokinetic analysis for a series of potent, systemically available biphenylsulfonamide matrix metalloproteinase inhibitors” (J Med Chem, 2000):

Legend:
[1] = Cmax in rat plasma after single 5 mg/kg oral cassette gavage dose; assay type: ADME, organism-based; design: dose 5 mg/kg, route oral
How it was run: (§1)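 Cassette of 5–7 compounds given together as one oral gavage, 5 mg/kg per compound, methyl cellulose suspension, 3 fasted male Wistar rats (80-90 days old). Heparinized plasma taken by jugular cannula predose to 48 h. LC-MS/MS with LLOQ 10 ng/mL. Noncompartmental analysis of individual rats: Cmax/tmax as observed, t1/2 = 0.693/λz, trapezoidal AUC(0-tldc) extrapolated to infinity.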

[2] = Concentration in rat plasma 24 hours after single 5 mg/kg oral cassette gavage dose; assay type: ADME, organism-based; design: dose 5 mg/kg, route oral; conditions: read-out: C24
[3] = Half life (t1/2) in rats following a single 5 mg/kg oral cassette gavage dose; assay type: ADME, organism-based; design: dose 5 mg/kg, route oral; conditions: rat, in vivo; how it was run: as §1
[4] = Pharmacokinetic parameters in rats following a single 5 mg/kg oral cassette gavage dose; assay type: ADME, organism-based; design: dose 5 mg/kg, route oral; conditions: rat, in vivo, read-out: AUC 0-infinity; how it was run: as §1
[5] = AUC in rats following a single 5 mg/kg oral cassette gavage dose; assay type: ADME, organism-based; design: dose 5 mg/kg, route oral; conditions: rat, plasma, read-out: AUC 0-tldc; how it was run: as §1
[6] = Time to maximal concentration (tmax) in rats following a single 5 mg/kg oral cassette gavage dose; assay type: ADME, organism-based; design: dose 5 mg/kg, route oral; conditions: rat, in vivo; how it was run: as §1
Stromelysin-1 = Stromelysin-1 (Homo sapiens, UniProt P08254); assay: In vitro inhibition of recombinant human matrix metalloprotease-3 (MMP-3)
Stromelysin-1, sequence (P08254 whole entry): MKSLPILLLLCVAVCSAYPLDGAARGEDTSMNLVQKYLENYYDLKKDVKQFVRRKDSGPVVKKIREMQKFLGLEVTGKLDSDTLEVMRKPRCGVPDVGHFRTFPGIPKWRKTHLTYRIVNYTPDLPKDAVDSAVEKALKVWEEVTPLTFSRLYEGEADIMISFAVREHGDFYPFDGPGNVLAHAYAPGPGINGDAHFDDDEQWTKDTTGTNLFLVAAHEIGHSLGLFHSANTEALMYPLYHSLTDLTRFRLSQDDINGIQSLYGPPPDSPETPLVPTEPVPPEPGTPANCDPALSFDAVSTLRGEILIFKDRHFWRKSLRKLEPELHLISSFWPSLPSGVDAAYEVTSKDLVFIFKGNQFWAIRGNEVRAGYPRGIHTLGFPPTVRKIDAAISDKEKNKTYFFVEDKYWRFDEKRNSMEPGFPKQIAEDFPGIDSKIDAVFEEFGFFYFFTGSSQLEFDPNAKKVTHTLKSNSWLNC

[7] = target: Matrix metalloproteinase-9 (Homo sapiens, UniProt P14780); assay: In vitro inhibition of matrix metalloprotease-9 (MMP-9)
Matrix metalloproteinase-9, sequence (P14780 whole entry): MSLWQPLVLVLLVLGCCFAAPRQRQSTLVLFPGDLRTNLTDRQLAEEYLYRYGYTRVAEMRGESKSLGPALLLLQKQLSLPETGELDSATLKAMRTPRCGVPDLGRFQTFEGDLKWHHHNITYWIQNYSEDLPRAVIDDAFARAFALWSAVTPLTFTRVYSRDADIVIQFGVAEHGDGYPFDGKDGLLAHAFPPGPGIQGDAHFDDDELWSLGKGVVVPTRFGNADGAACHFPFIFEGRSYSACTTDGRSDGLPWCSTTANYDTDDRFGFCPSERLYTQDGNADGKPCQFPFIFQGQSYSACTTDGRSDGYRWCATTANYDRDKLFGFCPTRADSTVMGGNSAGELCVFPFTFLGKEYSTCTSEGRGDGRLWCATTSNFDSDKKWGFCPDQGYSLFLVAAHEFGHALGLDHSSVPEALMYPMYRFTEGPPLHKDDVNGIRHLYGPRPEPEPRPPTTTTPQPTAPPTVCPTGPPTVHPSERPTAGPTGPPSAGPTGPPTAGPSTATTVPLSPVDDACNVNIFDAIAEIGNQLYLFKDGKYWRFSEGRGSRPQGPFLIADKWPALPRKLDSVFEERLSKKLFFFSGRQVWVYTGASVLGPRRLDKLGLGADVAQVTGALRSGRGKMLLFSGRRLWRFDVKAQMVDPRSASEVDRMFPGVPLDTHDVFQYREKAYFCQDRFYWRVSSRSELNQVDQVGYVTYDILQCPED

Matrilysin = target: T1, Matrilysin (Homo sapiens, UniProt P09237); assay: In vitro inhibition of matrix metalloprotease-7 (MMP-7)
T1 sequence (P09237 whole entry): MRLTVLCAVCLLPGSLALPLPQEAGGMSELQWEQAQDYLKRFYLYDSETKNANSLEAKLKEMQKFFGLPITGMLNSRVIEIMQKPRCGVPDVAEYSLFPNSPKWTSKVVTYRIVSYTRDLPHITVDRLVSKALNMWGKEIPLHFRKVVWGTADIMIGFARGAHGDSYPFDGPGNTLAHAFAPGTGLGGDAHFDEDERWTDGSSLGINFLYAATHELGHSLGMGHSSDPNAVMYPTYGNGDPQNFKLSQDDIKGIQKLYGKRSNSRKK

Interstitial collagenase = target: T2, Interstitial collagenase (Homo sapiens, UniProt P03956); assay: In vitro inhibition of human recombinant matrix metalloprotease-1 (MMP-1)
T2 sequence (P03956 whole entry): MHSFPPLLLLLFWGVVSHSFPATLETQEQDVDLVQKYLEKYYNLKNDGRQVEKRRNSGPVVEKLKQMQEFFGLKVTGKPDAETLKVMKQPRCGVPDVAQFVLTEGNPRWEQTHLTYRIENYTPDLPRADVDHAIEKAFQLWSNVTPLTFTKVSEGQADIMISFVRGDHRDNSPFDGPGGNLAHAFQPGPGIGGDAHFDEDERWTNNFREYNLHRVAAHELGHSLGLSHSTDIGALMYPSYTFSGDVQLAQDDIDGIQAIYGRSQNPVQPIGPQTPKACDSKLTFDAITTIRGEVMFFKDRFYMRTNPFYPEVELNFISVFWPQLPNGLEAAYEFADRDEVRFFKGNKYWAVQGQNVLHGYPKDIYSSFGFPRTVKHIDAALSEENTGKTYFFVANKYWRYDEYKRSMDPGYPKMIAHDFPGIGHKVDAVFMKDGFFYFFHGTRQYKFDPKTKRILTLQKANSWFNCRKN

[8] = target: 72 kDa type IV collagenase (Homo sapiens, UniProt P08253); assay: In vitro inhibition of matrix metalloprotease-2 (MMP-2)
72 kDa type IV collagenase, sequence (P08253 whole entry): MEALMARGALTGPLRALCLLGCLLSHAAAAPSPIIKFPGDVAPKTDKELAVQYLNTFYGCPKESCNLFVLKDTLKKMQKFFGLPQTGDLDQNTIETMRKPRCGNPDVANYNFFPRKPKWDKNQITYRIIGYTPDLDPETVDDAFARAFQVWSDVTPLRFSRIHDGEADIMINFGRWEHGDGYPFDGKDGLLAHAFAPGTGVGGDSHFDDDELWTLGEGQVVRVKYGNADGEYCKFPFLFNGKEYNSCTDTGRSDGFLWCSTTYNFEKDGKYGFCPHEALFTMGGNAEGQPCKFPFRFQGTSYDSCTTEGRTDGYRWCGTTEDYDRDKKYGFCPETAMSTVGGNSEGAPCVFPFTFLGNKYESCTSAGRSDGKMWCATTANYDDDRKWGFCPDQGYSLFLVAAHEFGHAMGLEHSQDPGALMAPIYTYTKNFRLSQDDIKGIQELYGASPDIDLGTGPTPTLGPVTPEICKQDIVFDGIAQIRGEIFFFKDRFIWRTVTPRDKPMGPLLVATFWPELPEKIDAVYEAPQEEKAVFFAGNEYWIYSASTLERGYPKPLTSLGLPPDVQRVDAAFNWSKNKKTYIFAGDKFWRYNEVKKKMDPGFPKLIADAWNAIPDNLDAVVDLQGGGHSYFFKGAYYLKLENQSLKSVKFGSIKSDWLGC

Collagenase 3 = Collagenase 3 (Homo sapiens, UniProt P45452)

Row | SMILES | Cmax [1] | concentration at 24 h [2] | half-life [3] | AUC [4] | AUC [5] | Tmax [6] | IC50 (Stromelysin-1) | IC50 [7] | IC50 (Matrilysin) | IC50 (Interstitial collagenase) | IC50 [8] | IC50 (Collagenase 3)
1 | CC(C)[C@H](NS(=O)(=O)c1ccc(-c2ccc(C#N)cc2)cc1)C(=O)O | 17100 ng/mL | 5480 ng/mL | 12.5 h | 363 µg·h/mL | 289 µg·h/mL | 2.67 h | 6 nM | 59000 nM | 7000 nM | 18000 nM | 33 nM | 37 nM
2 | CC(C)[C@@H](NS(=O)(=O)c1ccc(-c2ccc(Br)cc2)cc1)C(=O)NO | 5930 ng/mL | 10 ng/mL | 6.78 h | 5.86 µg·h/mL | 5.73 µg·h/mL | 0.33 h | 5 nM | 18 nM | 140 nM | 110 nM | 1 nM | 2 nM
3 | CC(C)[C@H](NS(=O)(=O)c1ccc(-c2cccc(F)c2)cc1)C(=O)O | – | – | – | – | – | – | 17 nM | 65000 nM | 22000 nM | 8600 nM | 49 nM | 150 nM
4 | O=C(O)[C@H](Cc1ccccc1)NS(=O)(=O)c1ccc(-c2ccc(Br)cc2)cc1 | 10300 ng/mL | 6280 ng/mL | 29.7 h | 465 µg·h/mL | 310 µg·h/mL | 2.67 h | 20 nM | 27000 nM | 100000 nM | – | 19 nM | 21 nM
5 | O=C(O)C(CCS(=O)(=O)Cc1ccccc1)NS(=O)(=O)c1ccc(-c2ccc(Br)cc2)cc1 (stereo unspecified) | 451 ng/mL | – | 3.88 h | 2.73 µg·h/mL | 2.48 µg·h/mL | 1.67 h | 7 nM | 2300 nM | 15000 nM | 27000 nM | 2 nM | 12 nM
6 | CC(C)[C@H](NS(=O)(=O)c1ccc(-c2ccc([N+](=O)[O-])cc2)cc1)C(=O)O | 23400 ng/mL | 8360 ng/mL | 19.5 h | 586 µg·h/mL | 402 µg·h/mL | 0.667 h | 15 nM | 38000 nM | 5600 nM | 12000 nM | – | 102 nM
7 | CC(C)[C@H](NS(=O)(=O)c1ccc(-c2ccc(F)cc2)cc1)C(=O)O | 18700 ng/mL | 11300 ng/mL | 45.5 h | 1020 µg·h/mL | 670 µg·h/mL | 2.75 h | 10 nM | 64000 nM | 4800 nM | 4200 nM | 39 nM | 43 nM
8 | CC(C)[C@H](NS(=O)(=O)c1ccc(-c2ccc(Br)cc2)cc1)C(=O)NO | – | – | – | – | – | – | 810 nM | 84000 nM | 78000 nM | 24000 nM | 450 nM | 650 nM
9 | CC(C)[C@H](NS(=O)(=O)c1ccc(-c2ccc(N)cc2)cc1)C(=O)O | – | – | – | – | – | – | 36 nM | 20000 nM | 31000 nM | – | – | 105 nM
10 | CC(C)[C@@H](NS(=O)(=O)c1ccc(Oc2ccccc2)cc1)C(=O)NO | 310 ng/mL | – | 7.78 h | 3.17 µg·h/mL | 2.17 µg·h/mL | 0.33 h | 4 nM | 3 nM | 180 nM | – | 1 nM | 2 nM
11 | CC(C)[C@H](NS(=O)(=O)c1ccc(-c2ccccc2)cc1)C(=O)O | 5180 ng/mL | 39 ng/mL | 3.35 h | 3.6 µg·h/mL | 12.1 µg·h/mL | 0.5 h | 38 nM | 26000 nM | 71000 nM | 5400 nM | 40 nM | 62 nM
12 | Cc1ccc(-c2ccc(S(=O)(=O)N[C@H](C(=O)O)C(C)C)cc2)cc1 | 3070 ng/mL | < 10 ng/mL | 0.403 h | 2.37 µg·h/mL | 2.25 µg·h/mL | 0.5 h | 3 nM | 3900 nM | 4500 nM | 2200 nM | 2 nM | 11 nM
13 | CC(C)[C@@H](NS(=O)(=O)c1ccc(-c2ccc(C#N)cc2)cc1)C(=O)O | 12200 ng/mL | 4490 ng/mL | 12.8 h | 277 µg·h/mL | 256 µg·h/mL | 1.33 h | 5 nM | 3800 nM | 19000 nM | 14000 nM | 7 nM | 53 nM
